The results in this text go back to ChEMBL document CHEMBL1122758, “Studies of the mode of action of antitumor triazenes and triazines. 6. 1-Aryl-3-(hydroxymethyl)-3-methyltriazenes: synthesis, chemistry, and antitumor properties” (J Med Chem, 1984).

A short description of data set [1]: In vitro biological stability and half-life was measured in phosphate buffer at a pH of 7.4 at 37 degree Centigrade. Type of data set: physicochemical. The conditions noted are these: pH 7.4. In outline: (§1)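 Decomposition was tracked by UV spectroscopy as the fall in absorbance over time at the compound's λmax. Half-life came from the slope of a log plot of extent of decomposition against time, assuming first-order kinetics. Line 4 used Earl's buffer (NaCl, NaHCO3, glucose, KCl, NaH2PO4, HCl to pH 7.4). Lines 5-11 used Sorensen's phosphate buffer, with KH2PO4 and Na2HPO4 mixed to the stated pH.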

Data set [2] in a line: In vitro biological stability and half-life was measured in phosphate buffer at a pH of 7.5 at 25 degree Centigrade. Type of data set: physicochemical. The conditions noted are these: pH 7.5. The gist of the method:
as §1

Data set [3] relates to Mus musculus. As to the kind of experiment: Compound was evaluated in vivo for antitumor activity against TLX5R Lymphoma implanted mice and percentage increase in life span (%ILS(T/C)) was reported at a optimal dose of 20 mg/Kg five times daily. It counts as functional.
In data set [4] the test system is Mus musculus. As to the kind of experiment: Compound was evaluated in vivo for antitumor activity against TLX5S Lymphoma implanted mice and percentage increase in life span (%ILS(T/C)) was reported at a optimal dose of 20 mg/Kg. Type of data set: functional.
Data set [5] can be described thus: In vitro biological stability and half-life was measured in phosphate buffer at a pH of 4.5 at 37 degree Centigrade. Type of data set: physicochemical. The conditions noted are these: pH 4.5. The gist of the method: as §1
Data set [6] in a line: In vitro biological stability and half-life was measured in phosphate buffer at a pH of 5.2 at 37 degree Centigrade. Type of data set: physicochemical. Conditions: pH 5.2. The gist of the method: as §1
The nature of data set [7]: In vitro biological stability and half-life was measured in phosphate buffer at a pH of 2.5 at 37 degree Centigrade. Type of data set: physicochemical. Conditions: pH 2.5. In outline:
as §1

Data set [8] can be described thus: In vitro biological stability and half-life was measured in phosphate buffer at a pH of 3.5 at 37 degree Centigrade. Type of data set: physicochemical. Conditions: pH 3.5. In outline: as §1
A short description of data set [9]: In vitro biological stability and half-life was measured in Earl's buffer at a pH 7.4 of at 37 degree Centigrade. Type of data set: physicochemical. The gist of the method:
as §1

The nature of data set [10]: In vitro biological stability and half-life was measured in phosphate buffer at a pH 7.5 of at 25 degree Centigrade. It counts as physicochemical. The gist of the method:
as §1

The nature of data set [11]: In vitro biological stability and half-life was measured by HPLC in Earl's buffer at a pH of 7.4 at 37 degree Centigrade. Type of data set: physicochemical. Conditions: pH 7.4. The gist of the method:
(§2)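 Triazene incubated at 100 µg mL-1 in closed containers at 37 °C in pH 7.4 buffer: Earl's (NaCl, NaHCO3, glucose, KCl, NaH2PO4, HCl-adjusted) for line 1; 0.01 M Tris, HCl-adjusted, for line 2; Sorensen's KH2PO4/Na2HPO4 phosphate for line 3. Remaining triazene was followed by HPLC with 30% aqueous acetonitrile plus 0.1% diethylamine at 2 mL/min, and UV detection at the compound's λmax.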

A short description of data set [12]: In vitro biological stability and half-life was measured by HPLC in phosphate buffer at a pH of 7.4 at 37 degree Centigrade. Type of data set: physicochemical. The conditions noted are these: pH 7.4. In outline: as §2
A short description of data set [13]: In vitro biological stability and half-life was measured by HPLC in TRIS buffer at a pH of 7.4 at 37 degree Centigrade. It counts as physicochemical. The conditions noted are these: pH 7.4. The gist of the method:
as §2

For data set [14], the system named is Mus musculus. As to the kind of experiment: Compound was evaluated in vivo for antitumor activity against TLX5R Lymphoma implanted mice and percentage increase in life span (%ILS(T/C)) was reported at a optimal dose of 5 mg/Kg five times daily.

Broadly, the half-life is the time needed for the level to fall by half in the phase considered. Read a high half-life as slow loss. As to `CN/N=N/c1ccc(C(=O)OC)cc1`, the half-life was 12.1 min in [1] and 35 min in data set [2]. In addition, the “ILS (T/C)” value in the data set on Mus musculus [3] was found to be 4%; in the data set on Mus musculus [4], 87%.
With `CC(=O)c1ccc(/N=N/N(C)C)cc1`, the half-life in data set [5] was 108 min; in [6], more than 1440 min; in [7], 1.23 min; in [8] it was 11.8 min; in data set [1] it was more than 1440 min. Further, the “ILS (T/C)” value in the data set on Mus musculus [3] came out at 0%; with Mus musculus [4], 65%.
With `CCN=NNc1ccc(C#N)cc1`, the half-life in data set [9] is 18.3 min.
Same read-out and setting: the figure for `CN=NNc1ccc(C#N)cc1` is 99 min.
With `CCN(CO)N=Nc1ccc(C(=O)OC)cc1`, the half-life in data set [10] worked out at 7 min.
Consider `CN(CO)/N=N/c1ccc(C#N)cc1`, for which the “ILS (T/C)” value in the data set with Mus musculus [4] came to 54%.
Consider `CN=NNc1ccc(C(C)=O)cc1`, for which the half-life in data set [11] amounted to 66.6 min; in data set [12], 15.1 min; in data set [13] it was 36.2 min; in data set [1] it was 13.8 min.
With `CCN(CO)/N=N/c1ccc(C#N)cc1`, in the data set with Mus musculus [4], the “ILS (T/C)” value came to 0%.
In turn, `C/N=N/Nc1ccccc1` yielded a half-life in data set [1] of 3.5 min.
`COC(=O)c1ccc(/N=N/N(C)C)cc1` yielded a half-life in data set [2] of more than 1440 min. In addition, the results for the “ILS (T/C)” value in the data set on Mus musculus [3] and in the data set on Mus musculus [4] were 0% and 58%, respectively.
Regarding `COC(=O)c1ccc(/N=N/N(C)CO)cc1`, the half-life in [1] was 12.6 min; in [2], 22 min. For the same molecule, the “ILS (T/C)” value in the data set with Mus musculus [4] stood at 120%; in the data set on Mus musculus [14], 0%.
For `CN(CO)/N=N/c1ccc(C(N)=O)cc1`, in the data set with Mus musculus [4], the “ILS (T/C)” value turned out to be 62%.
In turn, `CCN=NNc1ccc(C(C)=O)cc1` gave a half-life in data set [11] of 15.1 min.
Molecule `COC(=O)c1ccc(/N=N/N(C)COC(=O)c2ccccc2)cc1` yielded a half-life in data set [2] of 26.5 min. For the same molecule, in the data set with Mus musculus [4], the “ILS (T/C)” value stood at 31%.
`CCN=NNc1ccc(C(=O)OC)cc1` displayed a half-life in data set [10] of 9 min.
In turn, `CC(=O)c1ccc(/N=N/N(C)CO)cc1` gave a half-life in data set [1] of 14.5 min. For the same molecule, the “ILS (T/C)” value in the data set on Mus musculus [4] is listed as 72%.
